Measurements from different studies.
Cell line: K562
Observed: cell growth or viability

CN1CCC(NC2CCc3[nH]c4c(C(N)=O)ccc(-c5ccccc5Cl)c4c3C2)CC1 (centres unmarked)  IC50 (96 h): 0.0214 µM
COc1ccc(Nc2ncnc3c2ncn3Cc2ccc(C(=O)NO)cc2)cc1  IC50 (MTT; 72 h): 3.7 µM
O=c1cc(OCc2cc(-c3ccc(C(F)(F)F)cc3)no2)c2ccccc2o1  IC50 (MTS; 72 h): > 100 µM
C=CC(C)(C)c1[nH]cnc1/C=C1/NC(=O)[C@H](C(C)C)NC1=O  IC50 (MTT): 1.77 µM
c1ccc(-c2cc(CNc3cccc4cccnc34)on2)nc1  IC50 (MTS; 72 h): 79.7 µM
O=C(NO)c1ccc(Cn2cnc3c(Nc4ccc(F)c(Cl)c4)ncnc32)cc1  IC50 (MTT; 72 h): 7.35 µM
N/C(=N\O)c1ccc(-c2cc(CNc3cccc4cccnc34)on2)cc1  IC50 (MTS; 72 h): 86.6 µM
COc1cccc2c1C(=O)c1c(O)c3c(c(O)c1C2=O)C[C@@](O)(C(=O)CO)C[C@@H]3O[C@H]1C[C@H](N)[C@H](O)[C@H](C)O1  IC50: 0.13 µM
CC(C)=CCc1ncc(/C=C2\NC(=O)[C@H](C(C)C)NC2=O)[nH]1  IC50 (MTT): > 15 µM
O=C(NO)c1ccc(Cn2cnc3c(Nc4ccc(Cl)cc4)ncnc32)cc1  IC50 (MTT; 72 h): 13.8 µM
Cc1sc2c(c1C)C(c1ccc(Cl)cc1)=N[C@@H](CC(=O)NCCCCNC(=O)COc1cccc3c1C(=O)N(C1CCC(=O)NC1=O)C3=O)c1nnc(C)n1-2 (some centres unmarked)  IC50 (CCK-8; 72 h): 0.73 µM
